{"source": "paper PMC8063330", "about": "(Oncology Letters, 2021)", "key": {"[1]": {"test_system": "c-myc in MKN-45 cells", "experiment": "c-myc level by western blotting in MKN-45", "assay_type": "cell-based", "conditions": "24 h", "method_in_brief": "(§1)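 Cells grown in RPMI-1640 with 10% FBS and exposed to test compound. Lysates run on SDS-PAGE and immunoblotted for c-Myc with tubulin as loading reference. HRP secondaries, ECL detection.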"}, "[2]": {"test_system": "c-myc in SNU-638 cells", "experiment": "c-myc level by western blotting in SNU-638", "assay_type": "cell-based", "conditions": "24 h", "method_in_brief": "as §1"}}}
{"smiles": "CCNC(=O)C[C@@H]1N=C(c2ccc(Cl)cc2)c2cc(OC)ccc2-n2c(C)nnc21", "note": "[I-BET-762]", "values": [{"measurement": "c-myc level", "setting": "[1]", "value": "did not downregulate the c-myc level"}, {"measurement": "c-myc level", "setting": "[2]", "value": "downregulated the c-myc level"}]}
